Assay results published in ChEMBL document CHEMBL5058577, “EUbOPEN Chemogenomics Library 2 (Multiplex)” (2022).

Test system: Fibroblast
Test: Multiplex assay against human fibroblast
Type: toxicity, cell-based
Procedure, shortened: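 Compound was added to live cells that had been stained at seeding with Hoechst33342, BioTracker Green Microtubule Cytoskeleton Dye, MitoTracker Red and Annexin V Alexa Fluor 680, and imaging followed on a CQ1 microscope at 37°C and 5% CO2. CellPathfinder machine-learning gating divided cells into Hoechst high-intensity objects or normal cells, normal cells into healthy, pyknosed or fragmented nuclei, and pyknosed cells into mitotic or apoptotic. Tubulin, mitochondrial-mass and membrane-permeability phenotypes are per cents of healthy-nucleus cells.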

[1] = 12 h, 1 µM, compound concentration 1 uM, replicate 1
[2] = 12 h, 1 µM, compound concentration 1 uM, replicate 2
[3] = 12 h, 10 µM, compound concentration 10 uM, replicate 1
[4] = 12 h, 10 µM, compound concentration 10 uM, replicate 2
[5] = 24 h, 1 µM, compound concentration 1 uM, replicate 1
[6] = 24 h, 1 µM, compound concentration 1 uM, replicate 2
[7] = 24 h, 10 µM, compound concentration 10 uM, replicate 1
[8] = 24 h, 10 µM, compound concentration 10 uM, replicate 2
[9] = 48 h, 1 µM, compound concentration 1 uM, replicate 1
[10] = 48 h, 1 µM, compound concentration 1 uM, replicate 2
[11] = 48 h, 10 µM, compound concentration 10 uM, replicate 1
[12] = 48 h, 10 µM, compound concentration 10 uM, replicate 2

## CC(/C=C1\SC(=S)N(CCCC(=O)Nc2ccc(C(=O)O)c(O)c2)C1=O)=C\c1ccccc1
[1]
  Population Apoptotic (%): 50%
  Population Fragmented Nuclei (%): 14%
  Population Healthy Nuclei (%): 71%
  Population Hoechst High Intensity Objects (%): 2%
  Population Membrane Permeable-Phenotype (%): 0%
  Population Mitochondria Different-Phenotype (%): 2%
  Population Mitotic Cells (%): 50%
  Population Normal (%): 97%
  Population Pyknosed Nuclei (%): 13%
  Population Tubulin-Different-Phenotype (%): 28%
  Total Cell Count: 206
[2]
  Population Apoptotic (%): 33%
  Population Fragmented Nuclei (%): 19%
  Population Healthy Nuclei (%): 60%
  Population Hoechst High Intensity Objects (%): 3%
  Population Membrane Permeable-Phenotype (%): 13%
  Population Mitochondria Different-Phenotype (%): 9%
  Population Mitotic Cells (%): 66%
  Population Normal (%): 96%
  Population Pyknosed Nuclei (%): 19%
  Population Tubulin-Different-Phenotype (%): 54%
  Total Cell Count: 157
[3]
  Population Apoptotic (%): 56%
  Population Fragmented Nuclei (%): 15%
  Population Healthy Nuclei (%): 70%
  Population Hoechst High Intensity Objects (%): 2%
  Population Membrane Permeable-Phenotype (%): 0%
  Population Mitochondria Different-Phenotype (%): 5%
  Population Mitotic Cells (%): 43%
  Population Normal (%): 97%
  Population Pyknosed Nuclei (%): 13%
  Population Tubulin-Different-Phenotype (%): 44%
  Total Cell Count: 123
[4]
  Population Apoptotic (%): 40%
  Population Fragmented Nuclei (%): 19%
  Population Healthy Nuclei (%): 48%
  Population Hoechst High Intensity Objects (%): 4%
  Population Membrane Permeable-Phenotype (%): 8%
  Population Mitotic Cells (%): 59%
  Population Normal (%): 95%
  Population Pyknosed Nuclei (%): 31%
  Population Tubulin-Different-Phenotype (%): 54%
  Total Cell Count: 122
[5]
  Population Apoptotic (%): 54%
  Population Fragmented Nuclei (%): 17%
  Population Healthy Nuclei (%): 72%
  Population Hoechst High Intensity Objects (%): 1%
  Population Membrane Permeable-Phenotype (%): 2%
  Population Mitochondria Different-Phenotype (%): 4%
  Population Mitotic Cells (%): 45%
  Population Normal (%): 98%
  Population Pyknosed Nuclei (%): 10%
  Population Tubulin-Different-Phenotype (%): 25%
  Total Cell Count: 208
[6]
  Population Apoptotic (%): 33%
  Population Healthy Nuclei (%): 63%
  Population Hoechst High Intensity Objects (%): 2%
  Population Membrane Permeable-Phenotype (%): 5%
  Population Mitochondria Different-Phenotype (%): 12%
  Population Mitotic Cells (%): 66%
  Population Normal (%): 97%
  Population Pyknosed Nuclei (%): 19%
  Population Tubulin-Different-Phenotype (%): 44%
  Total Cell Count: 144
[7]
  Population Apoptotic (%): 66%
  Population Fragmented Nuclei (%): 11%
  Population Healthy Nuclei (%): 81%
  Population Hoechst High Intensity Objects (%): 0%
  Population Membrane Permeable-Phenotype (%): 0%
  Population Mitochondria Different-Phenotype (%): 4%
  Population Mitotic Cells (%): 33%
  Population Normal (%): 99%
  Population Pyknosed Nuclei (%): 7%
  Population Tubulin-Different-Phenotype (%): 25%
  Total Cell Count: 119
[8]
  Population Apoptotic (%): 53%
  Population Fragmented Nuclei (%): 20%
  Population Healthy Nuclei (%): 53%
  Population Hoechst High Intensity Objects (%): 4%
  Population Membrane Permeable-Phenotype (%): 11%
  Population Mitotic Cells (%): 46%
  Population Normal (%): 95%
  Population Pyknosed Nuclei (%): 26%
  Population Tubulin-Different-Phenotype (%): 70%
  Total Cell Count: 120
[9]
  Population Apoptotic (%): 78%
  Population Fragmented Nuclei (%): 24%
  Population Healthy Nuclei (%): 66%
  Population Hoechst High Intensity Objects (%): 3%
  Population Membrane Permeable-Phenotype (%): 1%
  Population Mitochondria Different-Phenotype (%): 2%
  Population Mitotic Cells (%): 21%
  Population Normal (%): 96%
  Population Pyknosed Nuclei (%): 9%
  Population Tubulin-Different-Phenotype (%): 31%
  Total Cell Count: 216
[10]
  Population Apoptotic (%): 45%
  Population Fragmented Nuclei (%): 29%
  Population Healthy Nuclei (%): 56%
  Population Hoechst High Intensity Objects (%): 1%
  Population Membrane Permeable-Phenotype (%): 7%
  Population Mitochondria Different-Phenotype (%): 6%
  Population Mitotic Cells (%): 54%
  Population Normal (%): 98%
  Population Pyknosed Nuclei (%): 14%
  Population Tubulin-Different-Phenotype (%): 44%
  Total Cell Count: 159
[11]
  Population Apoptotic (%): 46%
  Population Fragmented Nuclei (%): 18%
  Population Healthy Nuclei (%): 69%
  Population Hoechst High Intensity Objects (%): 0%
  Population Membrane Permeable-Phenotype (%): 0%
  Population Mitochondria Different-Phenotype (%): 1%
  Population Mitotic Cells (%): 53%
  Population Normal (%): 100%
  Population Pyknosed Nuclei (%): 12%
  Population Tubulin-Different-Phenotype (%): 33%
  Total Cell Count: 124
[12]
  Population Apoptotic (%): 59%
  Population Fragmented Nuclei (%): 34%
  Population Healthy Nuclei (%): 46%
  Population Hoechst High Intensity Objects (%): 3%
  Population Membrane Permeable-Phenotype (%): 5%
  Population Mitochondria Different-Phenotype (%): 5%
  Population Mitotic Cells (%): 40%
  Population Normal (%): 96%
  Population Pyknosed Nuclei (%): 19%
  Population Tubulin-Different-Phenotype (%): 58%
  Total Cell Count: 118
